These results are taken from PMC2646117 (Cell host & microbe, 2008).

Like-named read-outs stand apart in the source and are kept apart here.

Series [1] relates to ANKA. Briefly: Ex vivo drug susceptibility assay, P. berghei asexual blood stages. The format is cell-based. The conditions noted are these: Plasmodium berghei.
The test system of series [2] is PbΔfabI. The description is as above. The conditions noted are these: Plasmodium berghei. The format is cell-based.
In series [3] the test system is PbfabI^Rec. Briefly: Ex vivo drug susceptibility assay, P. berghei asexual blood stages. It is filed as cell-based. To be noted: Plasmodium berghei. The essentials: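 Ex vivo growth of P. berghei asexual blood-stage parasites exposed to the test compound was measured by [³H]-hypoxanthine assay. IC50 was calculated by linear regression. Each compound was tested in duplicate on at least two separate occasions.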

For series [4], the system named is P. berghei. The conditions noted are these: SC, 3 mg/kg/day, four days; ref Surolia and Surolia, 2001; cited from earlier work.
Series [5] concerns PfΔfabI^2. Nature of the series: Drug susceptibility assay, pffabI knockout clone. The conditions noted are these: Plasmodium falciparum, read-out: IC50 (mean ± SEM). The format is cell-based, P. falciparum.
Series [6] has as its system PffabI(WT)^3D7. Briefly: Drug susceptibility assay, transgenic line. The conditions noted are these: Plasmodium falciparum. The format is cell-based, P. falciparum.
In series [7] the test system is 3D7^attB. Nature of the series: Drug susceptibility assay, parental line. It is filed as cell-based, P. falciparum. The conditions noted are these: Plasmodium falciparum.
For series [8], the system named is P. falciparum 3D7. The format is cell-based. To be noted: Plasmodium falciparum, 3D7, read-out: mean IC50.
Series [9] concerns Dd2^attB. Nature of the series: Drug susceptibility assay, parental line. The format is cell-based, P. falciparum. To be noted: Plasmodium falciparum.
In series [10] the test system is PfΔfabI^1. Nature of the series: Drug susceptibility assay, pffabI knockout clone. It is filed as cell-based, P. falciparum. The conditions noted are these: Plasmodium falciparum, read-out: IC50 (mean ± SEM).
In series [11] the test system is recombinant PfFabI A217V. The conditions noted are these: recombinant PfFabI A217V versus wild type; ref Kapoor et al., 2004; cited from earlier work.
In series [12] the test system is PffabI(A217V)^Dd2. Nature of the series: Drug susceptibility assay, transgenic line. The format is cell-based, P. falciparum. To be noted: Plasmodium falciparum.
Series [13] deals with PffabI(WT)^Dd2. Briefly: Drug susceptibility assay, transgenic line. The format is cell-based, P. falciparum. The conditions noted are these: Plasmodium falciparum.
For series [14], the system named is P. falciparum Dd2. The format is cell-based. The conditions noted are these: Plasmodium falciparum, DD2, read-out: mean IC50.
Series [15] relates to P. berghei (KBG-173 line). The format is in vivo. The conditions noted are these: for parasitemia on day 6 post-infection: three days twice-daily divided dose.
The subject of series [16] is PffabI(A217V)^3D7. Nature of the series: Drug susceptibility assay, transgenic line. It is filed as cell-based, P. falciparum. To be noted: Plasmodium falciparum.

Regarding `CCN(CC)CCCC(C)Nc1ccnc2cc(Cl)ccc12` (centres unmarked) [chloroquine], the results for the concentration for half-maximal inhibition (IC50) in series [1], in [2] and in series [3] were 10.4 ± 0.3 nM, 11 ± 0.1 nM and 13 ± 0.6 nM, respectively.

For `Oc1cc(Cl)ccc1Oc1ccc(Cl)cc1Cl` [triclosan, 5-chloro-2-(2,4-dichlorophenoxy)phenol], the “suppression of P. berghei parasitemia” value in series [4] is on record as 75%. Besides, the half-inhibitory concentration (IC50) in series [5] is 2400 ± 300 nM; in [6] (3D7, read-out: IC50 (mean±SEM)) it was […]; in series [7] (3D7, read-out: IC50 (mean±SEM)) it was […]; in [8], 1800 nM; in [9] (DD2, read-out: IC50 (mean±SEM)) it was […]; in series [10], 2200 ± 200 nM. Moreover, the half-maximal inhibitory concentration (IC50) in series [1] (read-out: IC50 (means±SEM)) turned out to be […]; in series [12] (DD2, read-out: IC50 (mean±SEM)), […]; in series [13] (DD2, read-out: IC50 (mean±SEM)), […]; in [14], […]; in [2] (read-out: IC50 (means±SEM)), 1400 ± 100 nM; in series [3] (read-out: IC50 (means±SEM)) it was 1500 ± 200 nM. Besides, in [16] (3D7, read-out: IC50 (mean±SEM)), the IC50 turned out to be […]. Further, the IC90 in series [6] (3D7, read-out: IC90 (mean±SEM)) was determined as […]; in [7] (3D7, read-out: IC90 (mean±SEM)) it was 4800 ± 600 nM; in series [9] (DD2, read-out: IC90 (mean±SEM)), […]; in series [12] (DD2, read-out: IC90 (mean±SEM)) it was […]; in series [13] (DD2, read-out: IC90 (mean±SEM)), […]; in series [16] (3D7, read-out: IC90 (mean±SEM)), […]. Further, the “decrease in binding affinity conferred by A217V mutation” value in [11] was […]. In addition, the “parasitemia at doses above 128 mg/kg/day” value in [15] (PO or SC, doses higher than 128 mg/kg/day) is “failed to further suppress the parasitemias”. Moreover, the survival times result in series [15] (PO, 64 mg/kg/day) is on record as “slight extension in survival times”. For the same compound, the “survival rate at day 31” value in series [15] (PO, 128 mg/kg/day) worked out at 30%; in series [15] (PO, 256 mg/kg/day), 30%. For the same compound, the “parasitemia on day 6 post-infection” value is on record as 27% in series [15] (PO, 128 mg/kg/day, placebo control 61%) and 13% in series [15] (SC, 128 mg/kg/day, placebo control 57%). Besides, the “mortality / overall survival (toxicity)” value in [15] (PO, 512 mg/kg/day) was “some early mortality and decreased overall survival rates”. Further, the survival in series [15] (SC route, 16 to 512 mg/kg/day) is listed as no more than 50%.
